Data taken from ChEMBL document CHEMBL1914423, “New imidazo[2,1-b]thiazole derivatives: synthesis, in vitro anticancer evaluation, and in silico studies” (Eur J Med Chem, 2011).

Tested on: SF-295
Experiment: Anticancer activity against human SF295 cells assessed as cell growth at 10^-5 M after 48 hrs by SRB assay
Assay type: functional
Settings: SF-295, 48 h, read-out: Activity

Row | SMILES | growth at 10 µM [%]
1 | O=C(NCCNc1nccc(-c2c(-c3cccc(O)c3)nc3sccn23)n1)c1cccc(C(F)(F)F)c1 | 69.6

Tested on: SK-MEL-28
Experiment: Anticancer activity against human SK-MEL-28 cells assessed as cell growth at 10^-5 M after 48 hrs by SRB assay
Assay type: functional
Settings: SK-MEL-28, 48 h, read-out: Activity

Row | SMILES | growth at 10 µM [%]
2 | O=C(NCCNc1nccc(-c2c(-c3cccc(O)c3)nc3sccn23)n1)c1cccc(C(F)(F)F)c1 | 38.5

Tested on: MDA-MB-468
Experiment: Anticancer activity against human MDA-MB-468 cells assessed as cell growth at 10^-5 M after 48 hrs by SRB assay
Assay type: functional
Settings: MDA-MB-468, 48 h, read-out: Activity

Row | SMILES | growth at 10 µM [%]
3 | O=C(NCCNc1nccc(-c2c(-c3cccc(O)c3)nc3sccn23)n1)c1cccc(C(F)(F)F)c1 | 70.5

Tested on: IGROV-1
Experiment: Anticancer activity against human IGROV1 cells assessed as cell growth at 10^-5 M after 48 hrs by SRB assay
Assay type: functional
Settings: IGROV-1, 48 h, read-out: Activity
How it was run: (§1)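 NCI-60 single-dose screen at one concentration. Cells grown in RPMI 1640 with 5% FBS and 2 mM L-glutamine, plated at 5000–40,000 cells/well, and pre-incubated 24 h at 37 °C in 5% CO2 before DMSO-dissolved drug was added. Cells fixed with TCA, SRB-stained, absorbance read at 515 nm. Percent growth calculated against time-zero and untreated control plates.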

Row | SMILES | growth at 10 µM [%]
4 | O=C(NCCNc1nccc(-c2c(-c3cccc(O)c3)nc3sccn23)n1)c1cccc(C(F)(F)F)c1 | 62.1

Tested on: NCI-H460
Experiment: Anticancer activity against human NCI-H460 cells assessed as cell growth at 10^-5 M after 48 hrs by SRB assay
Assay type: functional
Settings: NCI-H460, 48 h, read-out: Activity

Row | SMILES | growth at 10 µM [%]
5 | O=C(NCCNc1nccc(-c2c(-c3cccc(O)c3)nc3sccn23)n1)c1cccc(C(F)(F)F)c1 | 85.7

Tested on: SR
Experiment: Anticancer activity against human SR cells assessed as cell growth at 10^-5 M after 48 hrs by SRB assay
Assay type: functional
Settings: read-out: Activity
How it was run: (§2)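 NCI-60 single-dose screen: cells in RPMI 1640 with 5% FBS and 2 mM L-glutamine, plated at 5000–40,000 cells/well by doubling time, and preincubated 24 h at 37 °C. Compound given at one concentration from DMSO stock. Cells TCA-fixed and SRB-stained, absorbance at 515 nm. Percent growth relative to time-zero and untreated controls; inhibition % = 100 − growth %.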

Row | SMILES | growth at 10 µM [%]
6 | O=C(NCCNc1nccc(-c2c(-c3cccc(O)c3)nc3sccn23)n1)c1cccc(C(F)(F)F)c1 | 97

Tested on: RXF 393
Experiment: Anticancer activity against human RXF393 cells assessed as cell growth at 10^-5 M after 48 hrs by SRB assay
Assay type: functional
Settings: RXF 393, 48 h, read-out: Activity

Row | SMILES | growth at 10 µM [%]
7 | O=C(NCCNc1nccc(-c2c(-c3cccc(O)c3)nc3sccn23)n1)c1cccc(C(F)(F)F)c1 | 79.9

Tested on: K562
Experiment: Anticancer activity against human K562 cells assessed as cell growth at 10^-5 M after 48 hrs by SRB assay
Assay type: functional
Settings: K562, 48 h, read-out: Activity
How it was run: as §1

Row | SMILES | growth at 10 µM [%]
8 | O=C(NCCNc1nccc(-c2c(-c3cccc(O)c3)nc3sccn23)n1)c1cccc(C(F)(F)F)c1 | 56.2

Tested on: SK-MEL-5
Experiment: Anticancer activity against human SK-MEL-5 cells assessed as cell growth at 10^-5 M after 48 hrs by SRB assay
Assay type: functional
Settings: SK-MEL-5, 48 h, read-out: Activity

Row | SMILES | growth at 10 µM [%]
9 | O=C(NCCNc1nccc(-c2c(-c3cccc(O)c3)nc3sccn23)n1)c1cccc(C(F)(F)F)c1 | 52.6

Tested on: NCI/ADR-RES
Experiment: Anticancer activity against human NCI/ADR-RES cells assessed as cell growth at 10^-5 M after 48 hrs by SRB assay
Assay type: functional
Settings: read-out: Activity

Row | SMILES | growth at 10 µM [%]
10 | O=C(NCCNc1nccc(-c2c(-c3cccc(O)c3)nc3sccn23)n1)c1cccc(C(F)(F)F)c1 | 98.3

Tested on: UACC-257
Experiment: Anticancer activity against human UACC257 cells assessed as cell growth at 10^-5 M after 48 hrs by SRB assay
Assay type: functional
Settings: UACC-257, 48 h, read-out: Activity
How it was run: as §2

Row | SMILES | growth at 10 µM [%]
11 | O=C(NCCNc1nccc(-c2c(-c3cccc(O)c3)nc3sccn23)n1)c1cccc(C(F)(F)F)c1 | 14.3

Tested on: SN12C
Experiment: Anticancer activity against human SN12C cells assessed as cell growth at 10^-5 M after 48 hrs by SRB assay
Assay type: functional
Settings: read-out: Activity

Row | SMILES | growth at 10 µM [%]
12 | O=C(NCCNc1nccc(-c2c(-c3cccc(O)c3)nc3sccn23)n1)c1cccc(C(F)(F)F)c1 | 83.2

Tested on: HCC 2998
Experiment: Anticancer activity against human HCC2998 cells assessed as cell growth at 10^-5 M after 48 hrs by SRB assay
Assay type: functional
Settings: HCC 2998, 48 h, read-out: Activity
How it was run: as §1

Row | SMILES | growth at 10 µM [%]
13 | O=C(NCCNc1nccc(-c2c(-c3cccc(O)c3)nc3sccn23)n1)c1cccc(C(F)(F)F)c1 | 117

Tested on: A549
Experiment: Anticancer activity against human A549 cells assessed as cell growth at 10^-5 M after 48 hrs by SRB assay
Assay type: functional
Settings: A549, 48 h, read-out: Activity
How it was run: as §1

Row | SMILES | growth at 10 µM [%]
14 | O=C(NCCNc1nccc(-c2c(-c3cccc(O)c3)nc3sccn23)n1)c1cccc(C(F)(F)F)c1 | 71.3

Tested on: HL-60(TB)
Experiment: Anticancer activity against human HL-60(TB) cells assessed as cell growth at 10^-5 M after 48 hrs by SRB assay
Assay type: functional
Settings: HL-60, 48 h, read-out: Activity
How it was run: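 NCI-60 single-dose screen. Cells in RPMI 1640 with 5% FBS and 2 mM L-glutamine were plated at 5000–40,000 cells/well and preincubated 24 h at 37 °C before one compound concentration. Time-zero plates were TCA-fixed at drug addition. For suspension cells, settled cells were fixed with cold TCA, then SRB-stained and read at 515 nm. Percent growth was calculated from time-zero, control and treated absorbances.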

Row | SMILES | growth at 10 µM [%]
15 | O=C(NCCNc1nccc(-c2c(-c3cccc(O)c3)nc3sccn23)n1)c1cccc(C(F)(F)F)c1 | 95.5

Tested on: PC-3
Experiment: Anticancer activity against human PC3 cells assessed as cell growth at 10^-5 M after 48 hrs by SRB assay
Assay type: functional
Settings: PC-3, 48 h, read-out: Activity

Row | SMILES | growth at 10 µM [%]
16 | O=C(NCCNc1nccc(-c2c(-c3cccc(O)c3)nc3sccn23)n1)c1cccc(C(F)(F)F)c1 | 67.3

Tested on: MOLT-4
Experiment: Anticancer activity against human MOLT4 cells assessed as cell growth at 10^-5 M after 48 hrs by SRB assay
Assay type: functional
Settings: MOLT-4, 48 h, read-out: Activity

Row | SMILES | growth at 10 µM [%]
17 | O=C(NCCNc1nccc(-c2c(-c3cccc(O)c3)nc3sccn23)n1)c1cccc(C(F)(F)F)c1 | 61.5

Tested on: UACC-62
Experiment: Anticancer activity against human UACC62 cells assessed as cell growth at 10^-5 M after 48 hrs by SRB assay
Assay type: functional
Settings: UACC-62, 48 h, read-out: Activity
How it was run: as §2

Row | SMILES | growth at 10 µM [%]
18 | O=C(NCCNc1nccc(-c2c(-c3cccc(O)c3)nc3sccn23)n1)c1cccc(C(F)(F)F)c1 | 3.21

Tested on: COLO 205
Experiment: Anticancer activity against human COLO205 cells assessed as cell growth at 10^-5 M after 48 hrs by SRB assay
Assay type: functional
Settings: COLO 205, 48 h, read-out: Activity
How it was run: as §1

Row | SMILES | growth at 10 µM [%]
19 | O=C(NCCNc1nccc(-c2c(-c3cccc(O)c3)nc3sccn23)n1)c1cccc(C(F)(F)F)c1 | 71.1

Tested on: MDA-MB-435
Experiment: Anticancer activity against human MDA-MB-435 cells assessed as cell growth at 10^-5 M after 48 hrs by SRB assay
Assay type: functional
Settings: MDA-MB-435, 48 h, read-out: Activity

Row | SMILES | growth at 10 µM [%]
20 | O=C(NCCNc1nccc(-c2c(-c3cccc(O)c3)nc3sccn23)n1)c1cccc(C(F)(F)F)c1 | 21.7

Tested on: CAKI-1
Experiment: Anticancer activity against human Caki1 cells assessed as cell growth at 10^-5 M after 48 hrs by SRB assay
Assay type: functional
Settings: CAKI-1, 48 h, read-out: Activity
How it was run: as §1

Row | SMILES | growth at 10 µM [%]
21 | O=C(NCCNc1nccc(-c2c(-c3cccc(O)c3)nc3sccn23)n1)c1cccc(C(F)(F)F)c1 | 75.6

Tested on: not listed separately
Experiment: Antiproliferative activity against human A375P cells after 48 hrs by MTT assay
Assay type: functional, cell-based
Settings: not given
How it was run: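 A375P cells in DMEM with 10% FBS at 37 °C, 5% CO2. Seeded at 5×10³ cells/well, held 24 h, then treated with 12-point 3-fold serial dilutions for 48 h. Viability by MTT reduction. IC50 values are means of triplicate experiments.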

Row | SMILES | IC50 [nM]
22 | O=C(NCCNc1nccc(-c2c(-c3cccc(O)c3)nc3sccn23)n1)c1cccc(C(F)(F)F)c1 | 2100

Tested on: SW-620
Experiment: Anticancer activity against human SW620 cells assessed as cell growth at 10^-5 M after 48 hrs by SRB assay
Assay type: functional
Settings: SW-620, 48 h, read-out: Activity
How it was run: as §2

Row | SMILES | growth at 10 µM [%]
23 | O=C(NCCNc1nccc(-c2c(-c3cccc(O)c3)nc3sccn23)n1)c1cccc(C(F)(F)F)c1 | 107

Tested on: M14
Experiment: Anticancer activity against human M14 cells assessed as cell growth at 10^-5 M after 48 hrs by SRB assay
Assay type: functional
Settings: M14, 48 h, read-out: Activity
How it was run: as §1

Row | SMILES | growth at 10 µM [%]
24 | O=C(NCCNc1nccc(-c2c(-c3cccc(O)c3)nc3sccn23)n1)c1cccc(C(F)(F)F)c1 | 17.5

Tested on: SNB-19
Experiment: Anticancer activity against human SNB19 cells assessed as cell growth at 10^-5 M after 48 hrs by SRB assay
Assay type: functional
Settings: SNB-19, 48 h, read-out: Activity

Row | SMILES | growth at 10 µM [%]
25 | O=C(NCCNc1nccc(-c2c(-c3cccc(O)c3)nc3sccn23)n1)c1cccc(C(F)(F)F)c1 | 116

Tested on: OVCAR-4
Experiment: Anticancer activity against human OVCAR4 cells assessed as cell growth at 10^-5 M after 48 hrs by SRB assay
Assay type: functional
Settings: OVCAR-4, 48 h, read-out: Activity

Row | SMILES | growth at 10 µM [%]
26 | O=C(NCCNc1nccc(-c2c(-c3cccc(O)c3)nc3sccn23)n1)c1cccc(C(F)(F)F)c1 | 117
